Measurements reported in ChEMBL document CHEMBL3259597 (J Med Chem, 2014).

Legend:
[1] = Lipophilicity, log D of the compound by octanol/buffer shake flask method; format: physicochemical
[2] = Clearance in rat at 1 mg/kg, iv; format: ADME, organism-based; design: dose 1 mg/kg, route intravenous; settings: in vivo
Summary of the method: (§1)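 Rat pharmacokinetics after a single IV dose of 1 mg/kg and an oral dose of 5 mg/kg. Reported parameters are AUC, t1/2, clearance, Vss and oral bioavailability.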

[3] = AUC in Sprague-Dawley rat at 30 mg/kg, po; format: ADME, organism-based; design: dose 30 mg/kg, route oral; settings: plasma
Summary of the method: (§2)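 Male Sprague-Dawley rats, about 11 weeks old (300−400 g), singly housed with chow and water ad libitum. […] Urine was collected overnight predose and at 0−2, 2−4 and 4−7 h postdose for Na+ and K+, normalised to creatinine. Plasma drug was measured by LC-MS.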

[4] = Oral bioavailability in rat at 5 mg/kg; format: ADME, organism-based; settings: in vivo; summary of the method: as §1
[5] = AUC in rat at 5 mg/kg, po; format: ADME, organism-based; design: dose 5 mg/kg, route oral; settings: plasma; summary of the method: as §1
[6] = Volume of distribution at steady state in rat at 1 mg/kg, iv; format: ADME, organism-based; design: dose 1 mg/kg, route intravenous; settings: in vivo, read-out: Vdss; summary of the method: as §1
[7] = Intrinsic clearance in human liver microsomes; format: ADME; settings: read-out: CLH
[8] = AUC in Sprague-Dawley rat at 10 mg/kg, po; format: ADME, organism-based; design: dose 10 mg/kg, route oral; settings: plasma; summary of the method: as §2
[9] = Half life in rat at 1 mg/kg, iv; format: ADME, organism-based; design: dose 1 mg/kg, route intravenous; settings: in vivo; summary of the method: as §1
[10] = AUC in Sprague-Dawley rat at 3 mg/kg, po; format: ADME, organism-based; design: dose 3 mg/kg, route oral; settings: plasma; summary of the method: as §2
[11] = AUC in rat at 1 mg/kg, iv; format: ADME, organism-based; design: dose 1 mg/kg, route intravenous; settings: plasma; summary of the method: as §1

COc1cc(C2=NN(c3ccc(C#N)c(Cl)c3)[C@@H](C3CCCC3)C2)ccc1C(=O)O
logD [1]: 2.1

CCOc1cc(C2=NN(c3ccc(C#N)c(Cl)c3)[C@@H](C3CCCC3)C2)ccc1C(=O)O
logD [1]: 2.6

COc1cc(C2=NN(c3ccc(C#N)c(C)c3)[C@@H](C3CCCC3)C2)ccc1C(=O)O
logD [1]: 2.2

CCOc1cc(C2=NN(c3ccc(C#N)c(C)c3)[C@@H](C3CCCC3)C2)ccc1C(=O)O
logD [1]: 2.7

COc1nc(C2=NN(c3ccc(C#N)c(C)c3)[C@@H](C3CCCC3)C2)ccc1C(=O)O
clearance [2]: 33 mL/min/kg
AUC [3]: 33600 ng·h/mL
bioavailability [4]: 54%
AUC [5]: 1320 ng·h/mL
Vd [6]: 3.1 L/kg
microsomal CLint [7]: < 14 µL/min/mg
AUC [8]: 9240 ng·h/mL
half-life [9]: 138 min
AUC [10]: 1170 ng·h/mL
logD [1]: 2.2
AUC [11]: 494 ng·h/mL

COc1nc(C2=NN(c3ccc(C#N)c(C)c3)[C@H](C3CCCC3)C2)ccc1C(=O)O
logD [1]: 2.2

COc1nc(C2=NN(c3ccc(C#N)c(C)n3)[C@@H](C3CCCC3)C2)ccc1C(=O)O
logD [1]: 2

COc1cc(C2=NN(c3ccc(C#N)c(C)n3)[C@@H](C3CCCC3)C2)ccc1C(=O)O
logD [1]: 1.7

Cc1nc(N2N=C(c3ccc(C(=O)O)cc3)C[C@@H]2C2CCCC2)ccc1C#N
logD [1]: 2.6

CCOc1nc(C2=NN(c3ccc(C#N)c(C)c3)[C@@H](C3CCCC3)C2)ccc1C(=O)O
logD [1]: 3

COc1nc(C2=NN(c3ccc(C#N)c(Cl)c3)[C@@H](C3CCCC3)C2)ccc1C(=O)O
logD [1]: 2.3

COc1nc(C2=NN(c3ccc(C#N)c(C)n3)[C@@H](C(C)C)C2)ccc1C(=O)O
logD [1]: 1.6

COc1nc(C2=NN(c3ccc(C#N)c(C)c3)[C@@H](C3CCCC3)C2)ccc1C(N)=O
logD [1]: 3.8

CNC(=O)c1ccc(C2=NN(c3ccc(C#N)c(C)c3)[C@@H](C3CCCC3)C2)nc1OC
logD [1]: 4.4

COc1nc(C2=NN(c3ccc(C#N)c(C)c3)[C@@H](C3CCCC3)C2)ccc1C(=O)N(C)C
logD [1]: 3.5

COc1nc(C2=NN(c3ccc(C#N)c(C)n3)[C@@H](C3CCCC3)C2)ccc1C(N)=O
logD [1]: 3.4

CNC(=O)c1ccc(C2=NN(c3ccc(C#N)c(C)n3)[C@@H](C3CCCC3)C2)nc1OC
logD [1]: 3.2

COc1nc(C2=NN(c3ccc(C#N)c(C)n3)[C@@H](C3CCCC3)C2)ccc1C(=O)N(C)C
logD [1]: 4.1

COc1nc(C2=NN(c3ccc(C#N)c(C)c3)[C@@H](C3CCCC3)C2)ccc1C(=O)NS(C)(=O)=O
microsomal CLint [7]: 175 µL/min/mg
logD [1]: 2.3

COc1nc(C2=NN(c3ccc(C#N)c(C)n3)[C@@H](C3CCCC3)C2)ccc1C(=O)NS(C)(=O)=O
logD [1]: 1.9

COc1nc(C2=NN(c3ccc(C#N)c(C)c3)[C@@H](C3CCCC3)C2)ccc1C(=O)Nc1nnn[nH]1
logD [1]: 3.2

N#Cc1ccc(N2N=C3c4ccc(C(=O)O)cc4CC[C@@H]3[C@@H]2C2CCCC2)cc1Cl [PF-03882845]
logD [1]: 3.5
